Measurements: ChEMBL document CHEMBL3259761, “Myrotheciumones: bicyclic cytotoxic lactones isolated from an endophytic fungus of Ajuga decumbens” (Bioorg Med Chem Lett, 2014)
Active and inactive are the calls of the source. The calls are words filed in the database; no cut-off is given here.

How the values were obtained:
[1] = Cytotoxicity against human HL7702 cells after 48 hrs by MTT assay; format: cell-based; settings: L02, 48 h
Procedure, shortened: (§1)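 Cell lines: HepG2, A549 and MCF-7 from ATCC; SMMC-7721 hepatocellular carcinoma and QSG-7701 and HL-7702 normal human hepatocyte lines from the Type Culture Collection of the Chinese Academy of Sciences, Shanghai. Each line was exposed to compound and growth inhibition was scored; IC50 values reported as mean ± deviation.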

[2] = test system: HepG2; test: Induction of apoptosis in human HepG2 cells assessed as cytochrome c release from mitochondria at 4 uM after 12 hrs by immunofluorescence analysis relative to control; format: functional, cell-based
Procedure, shortened: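 HepG2 cells were treated at 4 µM for 12 h, then assessed for cytochrome c release from mitochondria.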

[3] = test system: MCF7; test: Cytotoxicity against human MCF7 cells after 48 hrs by MTT assay; format: functional, cell-based; settings: MCF7, 48 h; procedure, shortened: as §1
[4] = test system: HepG2; test: Induction of apoptosis in human HepG2 cells assessed as caspase 3 activity at 4 uM at 12 hrs by Ac-DEVD-pNA-based colorimetric assay relative to control; format: functional
Procedure, shortened: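 HepG2 cells were treated at 4 µM for 0, 3, 6 and 12 h. Caspase-3 activity was measured colorimetrically as conversion of Ac-DEVD-pNA to p-nitroaniline, using a Biovision kit per the manufacturer's protocol. Activity was expressed as fold over control.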

[5] = test system: HepG2; test: Induction of apoptosis in human HepG2 cells assessed as PARP cleavage after 8 hrs by Western blotting; format: functional, cell-based
Procedure, shortened: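 HepG2 cells were treated either at 5, 10 and 20 µM for 8 h, or at 4 µM for 0, 3, 6 or 12 h. PARP cleavage was then assessed.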

[6] = test system: SMMC-7721; test: Cytotoxicity against human SMMC7721 cells after 48 hrs by MTT assay; format: functional, cell-based; settings: SMMC-7721, 48 h; procedure, shortened: as §1
[7] = Cytotoxicity against human QSG7701 cells after 48 hrs by MTT assay; format: cell-based; settings: QSG7701, 48 h; procedure, shortened: as §1
[8] = test system: HepG2; test: Cytotoxicity against human HepG2 cells after 48 hrs by MTT assay; format: functional, cell-based; settings: HepG2, 48 h; procedure, shortened: as §1
[9] = test system: A549; test: Cytotoxicity against human A549 cells after 48 hrs by MTT assay; format: functional, cell-based; settings: A549, 48 h; procedure, shortened: as §1
[10] = test system: HepG2; test: Cytotoxicity against human HepG2 cells at 100 uM after 48 hrs by MTT assay; format: functional, cell-based
[11] = test system: MCF7; test: Cytotoxicity against human MCF7 cells at 100 uM after 48 hrs by MTT assay; format: functional, cell-based
[12] = test system: SMMC-7721; test: Cytotoxicity against human SMMC7721 cells at 100 uM after 48 hrs by MTT assay; format: functional, cell-based
[13] = test system: A549; test: Cytotoxicity against human A549 cells at 100 uM after 48 hrs by MTT assay; format: functional, cell-based

SMILES	IC50 [1] [µM]	Activity [2]	IC50 [3] [µM]	fold change (FC) [4]	Activity [5]	IC50 [6] [µM]	IC50 [7] [µM]	IC50 [8] [µM]	IC50 [9] [µM]	Activity [10]	Activity [11]	Activity [12]	Activity [13]
C[C@@H]1[C@@H]2CC(=O)O[C@@H]2C[C@]1(C)O	20.7	Active	7.56	6	Dose-dependent effect	6.56	16.3	5.36	5.88				
C[C@@H]1[C@@H]2C(=O)O[C@@H]2C[C@]1(C)O										inactive	inactive	inactive	inactive
